Reference: ChEMBL document CHEMBL1123923, “Steroidal silicon side-chain analogues as potential antifertility agents” (1987)

Columns and labels:
Rattus norvegicus [1] = species: Rattus norvegicus; assay: Antifertility activity measured as minimum protective dose for prevention of pregnancy in rats; assay type: functional; design: unit not given here
Summary of the method: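 Oral dosing in adult cycling female rats selected in the proestrous phase, 10 animals per dose, with treatment starting on the day of proestrus.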

[2] = molecular target: T1, Estrogen receptor (Rattus norvegicus) (UniProt P06211+Q62986); assay: Oral estrogenic activity in 21 day old immature ovariectomized rats at 500 ug; assay type: functional
Summary of the method: (§1)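 Rats dosed orally with compound suspended in 0.5% (carboxymethyl)cellulose, 10 animals per dose, daily for 4 days starting on the day of ovariectomy. Autopsy on the day after the last dose. Read-outs were the increase in uterine weight and cornification of vaginal smears, taken from animals with open vaginas, compared against a standard estrogen.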

[3] = molecular target: T1, Estrogen receptor (Rattus norvegicus); assay: Oral estrogenic activity in 21 day old immature ovariectomized rats at 200 ug; assay type: functional; summary of the method: as §1
[4] = molecular target: T1, Estrogen receptor (Rattus norvegicus); assay: Oral estrogenic activity in 21 day old immature ovariectomized rats at 1000 ug; assay type: functional; summary of the method: as §1
[5] = molecular target: T1, Estrogen receptor (Rattus norvegicus)
Rattus norvegicus [6] = species: Rattus norvegicus; assay: Separation of antifertility from estrogenic activity in rats was measured; assay type: functional

C=C([C@]1(O)CC[C@H]2[C@@H]3CCc4cc(O)ccc4[C@H]3CC[C@@]21C)[Si](CCCC)(CCCC)CCCC
Antifertility potency (Rattus norvegicus [1]): 0 | Estrogenic potency [2]: 0

C[C@]12CC[C@@H]3c4ccc(O)cc4CC[C@H]3[C@@H]1CC[C@@]2(O)/C=C/[Si](c1ccccc1)(c1ccccc1)c1ccccc1
Antifertility potency (Rattus norvegicus [1]): 0 | Estrogenic potency [3]: 0

CCC(C#C[C@]1(O)CC[C@H]2[C@@H]3CCc4cc(O)ccc4[C@H]3CC[C@@]21C)(CC)CC
Antifertility potency (Rattus norvegicus [1]): 0 | Estrogenic potency [4]: 0

C=C([C@]1(O)CC[C@H]2[C@@H]3CCc4cc(O)ccc4[C@H]3CC[C@@]21C)[Si](c1ccccc1)(c1ccccc1)c1ccccc1
Antifertility potency (Rattus norvegicus [1]): 0 | Estrogenic potency [3]: 0

CCCC[Si](C=C[C@]1(O)CC[C@H]2[C@@H]3CCc4cc(O)ccc4[C@H]3CC[C@@]21C)(CCCC)CCCC
Antifertility potency (Rattus norvegicus [1]): 0 | Estrogenic potency [4]: 0

C[C@]12CC[C@@H]3c4ccc(O)cc4CC[C@H]3[C@@H]1CC[C@@]2(O)C#C[Si](C)(C)C
Antifertility potency (Rattus norvegicus [1]): 33 | Estrogenic potency [5]: 7 | Separation (Rattus norvegicus [6]): 4.7

CC[SiH](C#C[C@]1(O)CC[C@H]2[C@@H]3CCc4cc(O)ccc4[C@H]3CC[C@@]21C)CC
Antifertility potency (Rattus norvegicus [1]): 600 | Estrogenic potency [5]: 29 | Separation (Rattus norvegicus [6]): 21

CCCC[Si](C)(C)C#C[C@]1(O)CC[C@H]2[C@@H]3CCc4cc(O)ccc4[C@H]3CC[C@@]21C
Antifertility potency (Rattus norvegicus [1]): 300 | Estrogenic potency [5]: 20 | Separation (Rattus norvegicus [6]): 15

CC[Si](O)(C#C[C@]1(O)CC[C@H]2[C@@H]3CCc4cc(O)ccc4[C@H]3CC[C@@]21C)CC
Antifertility potency (Rattus norvegicus [1]): 300 | Estrogenic potency [5]: 11 | Separation (Rattus norvegicus [6]): 27

C[C@]12CC[C@@H]3c4ccc(O)cc4CC[C@H]3[C@@H]1CC[C@@]2(O)C#C[Si]1(C)CCCCC1
Antifertility potency (Rattus norvegicus [1]): 250 | Estrogenic potency [5]: 25 | Separation (Rattus norvegicus [6]): 10

CCC(C)[Si](C#C[C@]1(O)CC[C@H]2[C@@H]3CCc4cc(O)ccc4[C@H]3CC[C@@]21C)(CC)CC (stereo partly drawn)
Antifertility potency (Rattus norvegicus [1]): 300 | Estrogenic potency [5]: 57 | Separation (Rattus norvegicus [6]): 5
